pIC50, pKi: −log10 of the molar value.
How the values were obtained:
[1] = test system: Delta-type opioid receptor; test: Receptor selectivity index is the ratio of the apparent KI at delta opioid receptor over the apparent KI at the highest affinity site
Outline: (§1)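 RSI is the apparent KI at the given site divided by the apparent KI at the highest-affinity site. KI values come from [3H]DAGO (μ) and [3H]DSLET (δ) binding in rat brain membranes and [3H]bremazocine (κ) binding in guinea pig cerebellum membranes, all at 25 °C with peptidase inhibitors.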

[2] = molecular target: Delta-type opioid receptor (Rattus norvegicus, UniProt P33533); test: Compound was evaluated for the inhibition of [3H]DSLET([[3H]D-Ser2,Leu5,Thr6]enkephalin binding to Opioid receptor delta 1 in rat brain homogenates.; format: tissue-based
Sequence of Delta-type opioid receptor (Rattus norvegicus, UniProt P33533) (P33533 whole entry): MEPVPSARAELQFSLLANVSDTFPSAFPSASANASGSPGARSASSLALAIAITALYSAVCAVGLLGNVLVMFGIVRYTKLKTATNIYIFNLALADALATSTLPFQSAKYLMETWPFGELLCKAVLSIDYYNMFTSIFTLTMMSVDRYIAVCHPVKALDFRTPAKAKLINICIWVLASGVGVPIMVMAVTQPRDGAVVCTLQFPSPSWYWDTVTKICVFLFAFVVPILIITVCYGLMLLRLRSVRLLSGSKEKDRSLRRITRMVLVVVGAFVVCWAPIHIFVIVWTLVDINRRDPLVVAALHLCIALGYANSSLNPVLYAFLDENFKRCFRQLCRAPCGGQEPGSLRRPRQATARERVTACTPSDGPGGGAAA

Cricetinae gen. sp. = test: The compound was evaluated for the antagonistic activity in hamster vas deferens; format: functional, Cricetulus griseus
Outline: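 Agonist concentration chosen to depress twitch height by 20-40%. Ke is the peptide concentration that reduces the effect of a double agonist dose to that of a single dose. Peptide tested up to 10 μM. At least four independent measurements.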

Cavia porcellus [3] = species on record: Cavia porcellus; test: The compound was evaluated for the antagonistic activity against dynorphin A in guinea pig ileum; format: functional
Outline: (§2)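 Isolated electrically stimulated organ (guinea pig ileum myenteric plexus-longitudinal muscle; rabbit vas deferens), run with a peptidase-inhibitor mixture, twitch contractions recorded. In the antagonism test, the peptide concentration was set to depress the twitch by 20-40%. Analogue tested up to 10 μM. Ke is the concentration reducing the effect of a double dynorphin A dose to that of a single dose. Mean ± SEM of at least four independent measurements.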

[4] = molecular target: T1, Kappa-type opioid receptor (Homo sapiens, UniProt P41145); test: Compound was evaluated for the agonistic activity against Opioid receptor kappa 1 in rabbit vas deferens.; format: functional, Oryctolagus cuniculus; details: target entry is the homologue from another species
T1 sequence (P41145 whole entry): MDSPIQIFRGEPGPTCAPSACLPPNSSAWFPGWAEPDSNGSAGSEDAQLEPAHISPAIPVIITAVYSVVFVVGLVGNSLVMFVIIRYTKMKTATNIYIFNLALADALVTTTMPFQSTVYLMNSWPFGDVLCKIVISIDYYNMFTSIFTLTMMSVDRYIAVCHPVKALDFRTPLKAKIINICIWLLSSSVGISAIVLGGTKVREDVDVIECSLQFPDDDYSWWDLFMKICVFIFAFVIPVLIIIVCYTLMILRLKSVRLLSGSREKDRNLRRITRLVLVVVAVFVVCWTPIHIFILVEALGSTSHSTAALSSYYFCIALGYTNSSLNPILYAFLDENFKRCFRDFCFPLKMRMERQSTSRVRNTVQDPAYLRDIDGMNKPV
Outline: (§3)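 Isolated organs (guinea pig ileum myenteric plexus-longitudinal muscle, hamster vas deferens, rabbit vas deferens) were electrically stimulated, and inhibition of the evoked twitch contractions was recorded. The bath held a peptidase inhibitor mixture. Peptides were tested up to 10 μM.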

[5] = molecular target: Delta-type opioid receptor (Rattus norvegicus) (UniProt P33533); test: Hill coefficient value was measured against delta sites in rat brain homogenates; format: tissue-based
Sequence of Delta-type opioid receptor (Rattus norvegicus) (P33533 whole entry): as the sequence (P33533 whole entry) above

Mu-type opioid receptor [6] = molecular target: Mu-type opioid receptor (Rattus norvegicus, UniProt P33535); test: Compound was evaluated for the inhibition of [3H]DAGO([[3H]D-Ala,MePhe4,Glyol5]enkephalin) binding to mu sites in rat brain homogenates.; format: tissue-based
Sequence of Mu-type opioid receptor (Rattus norvegicus, UniProt P33535) (P33535 whole entry): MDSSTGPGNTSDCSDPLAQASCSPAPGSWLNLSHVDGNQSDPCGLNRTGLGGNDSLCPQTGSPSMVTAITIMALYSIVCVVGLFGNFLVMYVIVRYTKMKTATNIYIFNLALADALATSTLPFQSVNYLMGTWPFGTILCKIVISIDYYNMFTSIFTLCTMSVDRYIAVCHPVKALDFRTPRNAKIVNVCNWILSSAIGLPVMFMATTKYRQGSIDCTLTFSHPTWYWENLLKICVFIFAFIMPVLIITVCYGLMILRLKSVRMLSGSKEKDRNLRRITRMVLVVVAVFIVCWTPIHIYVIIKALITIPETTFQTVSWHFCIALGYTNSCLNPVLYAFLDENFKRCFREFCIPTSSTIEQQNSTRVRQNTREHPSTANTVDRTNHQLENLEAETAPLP

Cavia porcellus [7] = species on record: Cavia porcellus; test: The compound was evaluated for the antagonistic activity against DAGO (mu-receptor) in guinea pig ileum.; format: functional
Mu-type opioid receptor [8] = molecular target: Mu-type opioid receptor (Cavia porcellus, UniProt P97266); test: Compound was evaluated for the agonistic activity against Opioid receptor mu 1 in guinea pig ileum.; format: functional, tissue-based; outline: as §3
Sequence of Mu-type opioid receptor (Cavia porcellus, UniProt P97266) (P97266 whole entry): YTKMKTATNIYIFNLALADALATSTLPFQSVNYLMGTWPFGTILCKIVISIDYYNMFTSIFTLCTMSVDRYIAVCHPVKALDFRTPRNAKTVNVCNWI

[9] = molecular target: T1, Kappa-type opioid receptor; test: Receptor selectivity index is the ratio of the apparent KI at kappa opioid receptor over the apparent KI at the highest affinity site; outline: as §1
[10] = molecular target: Kappa-type opioid receptor (Cavia porcellus) (UniProt P41144); test: Hill coefficient value was measured against Opioid receptor kappa 1 in guinea pig cerebellum membrane homogenates; format: cell membranes
Sequence of Kappa-type opioid receptor (Cavia porcellus) (P41144 whole entry): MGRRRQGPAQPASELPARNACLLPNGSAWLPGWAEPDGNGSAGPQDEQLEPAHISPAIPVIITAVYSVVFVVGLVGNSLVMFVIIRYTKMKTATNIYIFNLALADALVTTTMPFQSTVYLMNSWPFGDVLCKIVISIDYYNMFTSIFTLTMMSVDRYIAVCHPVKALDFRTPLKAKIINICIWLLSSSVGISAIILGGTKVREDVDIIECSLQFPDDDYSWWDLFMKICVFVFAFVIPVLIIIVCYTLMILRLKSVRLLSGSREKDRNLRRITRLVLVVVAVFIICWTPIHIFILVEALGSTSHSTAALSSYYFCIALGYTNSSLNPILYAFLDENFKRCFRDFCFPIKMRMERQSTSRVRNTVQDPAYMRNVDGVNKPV

[11] = molecular target: Kappa-type opioid receptor (Cavia porcellus, UniProt P41144); test: Compound was evaluated for the inhibition of [3H]bremazocine binding to Opioid receptor kappa 1 in guinea pig cerebellum membrane homogenates.; format: cell membranes
Sequence of Kappa-type opioid receptor (Cavia porcellus, UniProt P41144) (P41144 whole entry): as above
Outline: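 Guinea pig cerebellum crude membranes were incubated with [3H]bremazocine (0.5 nM) at 25 °C for 60 min with peptidase inhibitors. Values are the mean ± SEM of at least three independent observations.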

[12] = molecular target: Mu-type opioid receptor (Rattus norvegicus) (UniProt P33535); test: Hill coefficient value was measured against mu sites in rat brain homogenates; format: tissue-based
Sequence of Mu-type opioid receptor (Rattus norvegicus) (P33535 whole entry): as the sequence (P33535 whole entry) above

Oryctolagus cuniculus = species on record: Oryctolagus cuniculus; test: The compound was evaluated for the antagonistic activity in rabbit vas deferens; format: functional; outline: as §2

| SMILES | Ratio [1] | pKi [2] | Ke (Cricetinae gen. sp.) [nM] | Ke (Cavia porcellus [3]) [nM] | pIC50 [4] | Hill coefficient [5] | pKi (Mu-type opioid receptor [6]) | Ke (Cavia porcellus [7]) [nM] | pIC50 (Mu-type opioid receptor [8]) | Ratio [9] | Hill coefficient [10] | pKi [11] | Hill coefficient [12] | Ke (Oryctolagus cuniculus) [nM] |
| --- | --- | --- | --- | --- | --- | --- | --- | --- | --- | --- | --- | --- | --- | --- |
| CC(C)C[C@H](NC(=O)[C@H](Cc1ccccc1)NC(=O)[C@@H](Cc1c[nH]c2ccccc12)NC(=O)CNC(=O)[C@@H](N)Cc1ccc(O)cc1)C(=O)N[C@@H](CCCN=C(N)N)C(=O)N[C@@H](CCCN=C(N)N)C(=O)N[C@H](Cc1c[nH]c2ccccc12)C(=O)N[C@@H](CCCN=C(N)N)C(=O)N1CCC[C@@H]1C(=O)N[C@@H](CCCCN)C(=O)O | 53 | 5.99 | 1127 | 10.3 | < 5.00 | 1.07 | 6.49 | 40.5 | 6.65 | 1 | 1.03 | 7.71 | 1.31 | 1127 |
| CC[C@H](C)[C@H](NC(=O)[C@H](CCCNC(=N)N)NC(=O)[C@H](CCCNC(=N)N)NC(=O)[C@H](CC(C)C)NC(=O)[C@H](Cc1ccccc1)NC(=O)CNC(=O)CNC(=O)[C@@H](N)Cc1ccc(O)cc1)C(=O)N[C@@H](CCCNC(=N)N)C(=O)N1CCC[C@H]1C(=O)N[C@@H](CCCCN)C(=O)O [DYNORPHIN A (1-11)] | – | – | – | – | 7.88 | – | – | – | – | – | – | – | – | – |
| CC(C)C[C@H](NC(=O)[C@@H](Cc1c[nH]c2ccccc12)NC(=O)CNC(=O)CNC(=O)[C@@H](N)Cc1ccc(O)cc1)C(=O)N[C@@H](CCCN=C(N)N)C(=O)N[C@@H](CCCN=C(N)N)C(=O)N[C@H](Cc1c[nH]c2ccccc12)C(=O)N[C@@H](CCCN=C(N)N)C(=O)N1CCC[C@@H]1C(=O)N[C@@H](CCCCN)C(=O)O | 8.6 | 6.20 | – | 606 | < 5.00 | 0.92 | 6.85 | 249 | < 5.00 | 1 | 0.85 | 7.14 | 1.06 | 1432 |
| CC(C)C[C@H](NC(=O)[C@@H](Cc1c[nH]c2ccccc12)NC(=O)CNC(=O)[C@@H](Cc1c[nH]c2ccccc12)NC(=O)[C@@H](N)Cc1ccc(O)cc1)C(=O)N[C@@H](CCCN=C(N)N)C(=O)N[C@@H](CCCN=C(N)N)C(=O)N[C@H](Cc1c[nH]c2ccccc12)C(=O)N[C@@H](CCCN=C(N)N)C(=O)N1CCC[C@@H]1C(=O)N[C@@H](CCCCN)C(=O)O | 5.6 | 6.87 | – | 61 | < 5.00 | 0.86 | 7.29 | 83 | < 5.00 | 1 | 0.85 | 7.62 | 0.89 | 293 |
| CC(C)C[C@H](NC(=O)[C@H](Cc1ccccc1)NC(=O)CNC(=O)[C@@H](Cc1c[nH]c2ccccc12)NC(=O)[C@@H](N)Cc1ccc(O)cc1)C(=O)N[C@@H](CCCN=C(N)N)C(=O)N[C@@H](CCCN=C(N)N)C(=O)N[C@H](Cc1c[nH]c2ccccc12)C(=O)N[C@@H](CCCN=C(N)N)C(=O)N1CCC[C@@H]1C(=O)N[C@@H](CCCCN)C(=O)O | 5.5 | 6.25 | – | 206 | < 5.00 | 0.72 | 6.99 | – | 5.05 | 1.5 | 0.83 | 6.82 | 1.15 | 433 |
| CC[C@H](C)[C@H](NC(=O)[C@H](CCCN=C(N)N)NC(=O)[C@H](CCCN=C(N)N)NC(=O)[C@H](CC(C)C)NC(=O)[C@H](Cc1ccccc1)NC(=O)CNC(=O)CNC(=O)[C@@H](N)Cc1ccc(O)cc1)C(=O)N[C@@H](CCCN=C(N)N)C(=O)N1CCC[C@@H]1C(=O)N[C@@H](CCCCN)C(=O)O | – | – | – | – | 7.92 | – | – | – | – | – | – | – | – | – |
| CC[C@H](C)[C@H](NC(=O)[C@H](CCCNC(=N)N)NC(=O)[C@H](CCCNC(=N)N)NC(=O)[C@H](CC(C)C)NC(=O)[C@H](Cc1ccccc1)NC(=O)CNC(=O)CNC(=O)[C@@H](N)Cc1ccc(O)cc1)C(=O)N[C@@H](CCCNC(=N)N)C(=O)N1CCC[C@H]1C(=O)N[C@@H](CCCCN)C(=O)N[C@@H](CC(C)C)C(=O)N[C@@H](CCCCN)C(=O)N[C@@H](Cc1c[nH]c2ccccc12)C(=O)N[C@@H](CC(=O)O)C(=O)N[C@@H](CC(N)=O)C(=O)N[C@@H](CCC(N)=O)C(=O)O | – | – | – | – | – | – | – | – | – | – | – | 9.64 | – | – |
| NCCCC[C@H](NC(=O)[C@H]1CCCN1C(=O)[C@H](CCCN=C(N)N)NC(=O)[C@@H](Cc1c[nH]c2ccccc12)NC(=O)[C@H](CCCN=C(N)N)NC(=O)[C@H](CCCN=C(N)N)NC(=O)[C@@H](Cc1c[nH]c2ccccc12)NC(=O)[C@H](Cc1ccccc1)NC(=O)CNC(=O)CNC(=O)[C@@H](N)Cc1ccc(O)cc1)C(=O)O | 15 | 6.52 | – | – | < 5.00 | 0.9 | 7.69 | 13.9 | 7.16 | 1 | 0.96 | 7.69 | 1.23 | 199 |
| CC[C@H](C)[C@H](NC(=O)[C@H](CCCN=C(N)N)NC(=O)[C@H](CCCN=C(N)N)NC(=O)[C@H](CC(C)C)NC(=O)[C@H](Cc1ccccc1)NC(=O)CNC(=O)CNC(=O)[C@@H](N)Cc1ccc(O)cc1)C(=O)N[C@@H](CCCN=C(N)N)C(=O)N1CCC[C@H]1C(=O)N[C@@H](CCCCN)C(=O)N[C@@H](CC(C)C)C(=O)N[C@@H](CCCCN)C(=O)N[C@@H](Cc1c[nH]c2ccccc12)C(=O)N[C@@H](CC(=O)O)C(=O)N[C@@H](CC(N)=O)C(=O)N[C@@H](CCC(=O)O)C(=O)O | – | – | – | – | – | – | – | – | – | – | 0.79 | – | – | – |
| CC(C)C[C@H](NC(=O)[C@H](Cc1ccccc1)NC(=O)CNC(=O)CNC(=O)[C@@H](N)Cc1ccc(O)cc1)C(=O)N[C@@H](CCCN=C(N)N)C(=O)N[C@@H](CCCN=C(N)N)C(=O)N[C@H](Cc1c[nH]c2ccccc12)C(=O)N[C@@H](CCCN=C(N)N)C(=O)N1CCC[C@@H]1C(=O)N[C@@H](CCCCN)C(=O)O | 110 | 8.27 | – | – | 7.89 | 0.98 | 9.24 | – | 8.55 | 1 | 1 | 10.31 | 0.86 | – |

From ChEMBL document CHEMBL1123230, “Synthesis and biological activities of dynorphin A analogues with opioid antagonist properties” (J Med Chem, 1986)
